MEKK2 mut-MEK5: signal of MEK5 binding to mutant human MEKK2 PB1 domain | bead flow cytometry, Alexa488-MEK5 binding to MEKK2 mutant | actives 0.35% (n = 290,000) | percent response, % at 10 µM; in the data active means percent response above about 24%, passing the limit was not always enough
Hep lipid drop: hepatic lipid droplet formation modulation | AML12 mouse hepatocytes, oleate lipid droplets, BODIPY imaging | inhibition, % at 6.5 µM | actives 0.4% (n = 240,000) | AID 1656;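 active means lipid droplet intensity inhibited by at least 50%, with more than 500 cells counted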
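Assay system: AML12 mouse liver cells | Compound: 6.5 µM single-point dosing | Schedule: Overnight exposure | Technique: Fluorescence imaging, 20x objective, two fields per well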
MEKK2 WT-MEK5: raises or lowers MEK5 binding to wildtype human MEKK2 PB1 domain; Q9Y2U5; bead flow cytometry, Alexa488-MEK5 binding to MEKK2 WT; actives lie on both sides; binding response (% of control), % at 10 µM; actives 1.1% (n = 290,000); in the data active means binding response below about 67% or above about 130%
MEKK3 PB1 HTS: raises or lowers MEK5 binding to the human MEKK3 PB1 domain; actives 1.4% (n = 290,000); bead-based flow cytometry, Alexa488-MEK5 binding to MEKK3; actives lie on both sides; 0 = blocked by unlabeled MEK5, 100 = vehicle; binding response (% of control), % at 10 µM; AID 1529;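 active means binding response more than 3 SD above or below the average of its plate-row segment, actives on both sides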;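 further: Alexa488 bead fluorescence after subtracting the streptavidin-only scavenger bead signal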
MEKK2wt confirm: raises or lowers MEK5 binding to wildtype human MEKK2, retest. actives 2.4% (n = 5,900). shares compounds with MEKK3 PB1 HTS. binding response (% of control), % at 10 µM. bead flow cytometry, Alexa488-MEK5 binding to MEKK2 WT; actives lie on both sides. AID 1892; in the data active means binding response below about 16% or above about 210%; inactive means in between
MEKK2mut-MEK5: signal of MEK5 binding to mutant human MEKK2, retest. shares compounds with MEKK3 PB1 HTS. bead flow cytometry, Alexa488-MEK5 binding to MEKK2 mutant. percent response, % at 10 µM. actives 2% (n = 5,900); in the data active means percent response mostly above about 71%, no sharp cut-off; inactive means mostly below about 38%;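 further: higher means compound restores mutant binding toward wildtype level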
MEKK3 confirm: confirmation of inhibitors of MEK5 binding to human MEKK3 | actives 1.8% (n = 5,900) | shares compounds with MEKK3 PB1 HTS | bead flow cytometry, Alexa488-MEK5 binding to MEKK3; hits give low values | binding response (% of control), % at 10 µM;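 active means binding response below 72% of control, or above a set upper limit, though filed actives all read lower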;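 further: 100% = DMSO only wells and 0% = binding blocked by excess unlabeled MEK5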
The depositor's hits bear a star; x = no result shown; [ ] = another dose, or the depositor's remark. An excerpt weighted towards active compounds, which were near 2.6% of everything screened.

SMILES | MEKK2 mut-MEK5 | Hep lipid drop | MEKK2 WT-MEK5 | MEKK3 PB1 HTS | MEKK2wt confirm | MEKK2mut-MEK5 | MEKK3 confirm
O=C(CSc1cccc[n+]1[O-])Nc1ccc2c(c1)OCO2 | -12 | -4 | 71 | 71*[inhibitor] | 102 | -1 | 101
On1c(-c2ccccc2Cl)nc2ccccc21 | 0 | x | 117 | 132* | 92 | -7 | 100
COc1ccc(CNC(=O)CCn2c(=O)oc3ccccc32)c(OC)c1 | -11 | -15 | 93 | 91 | x | x | x
Cc1cccc(C2c3[nH]c4ccccc4c3CCN2Cc2cccn2-c2ncccn2)c1 (stereo not drawn) | 30 | -20 | 149* | 110 | 109 | 5 | 102
Cn1c(=O)c2c([nH]c(OCc3ccc(Cl)cc3Cl)[n+]2Cc2ccc(F)cc2)n(C)c1=O | -1 | -6 | 99 | 97 | x | x | x
CCn1c(C)cc(/C=C2\NC(=O)N(CC(=O)Nc3cccc(C)c3)C2=O)c1C | 3 | x | 103 | 104 | x | x | x
O=C(CSc1nc(-c2ccccc2)c(-c2ccccc2)[nH]1)NCC1CCCO1 (stereo not drawn) | -20 | 7 | 54*[inhibitor] | 93 | 98 | -8 | 95
Cc1cccc(N2CCN(C(=O)Cc3cn(C)c4ccccc34)CC2)c1C | 5 | -36 | 117 | 130* | 95 | -9 | 93
CC(NC(=O)CCNS(=O)(=O)c1cccc2nonc12)c1ccccc1 (stereo not drawn) | 8 | 5 | 104 | 103 | x | x | x
COc1ccc(CCNC(=O)CN2CCN(Cc3ccccc3F)C2=O)cc1OC | -3 | 9 | 104 | 107 | x | x | x
CCCn1c(SCC(=O)NC(=O)Nc2ccc(C)cc2C)n[nH]c1=O | -18 | x | -5.0*[inhibitor] | 0.0*[inhibitor] | 111 | 5 | 114
CN(Cc1ccccc1F)C(=O)c1sccc1-c1ccccc1 | 16 | -2 | 100 | 103 | x | x | x
CSCCC(NC(=O)c1ccc(C(C)(C)C)cc1)C(=O)O (stereo not drawn) | x | 4 | x | x | x | x | x
CCOc1cccc2sc(N(CCCN(C)C)C(=O)c3ccc(S(=O)(=O)N4CCc5ccccc5C4)cc3)nc12 | 49* | -14 | 200* | 113 | 305* | 126* | 116
CC(=O)c1ccc(OCCCC(=O)NCCc2ccccc2)cc1 | 14 | -6 | 108 | 104 | x | x | x
O=C(CN1C2=NCCN2c2ccccc21)c1ccc(Br)s1 | 0 | -22 | 105 | 142* | 99 | 0 | 95
CCOc1ccc(CN(C)CC(=O)NNC(=O)c2ccc(Cl)cc2)cc1OC | -1 | 0 | 98 | 128* | 100 | -7 | 97
Cc1ccc(OCC(=O)NC(=S)Nc2cccc(NC(=O)c3ccccc3)c2)cc1 | -2 | -1 | 93 | 94 | x | x | x
O=C(Oc1c(CN2CCOCC2)cc(Cl)c2cccnc12)c1ccccc1Br | -1 | -2 | 99 | 99 | x | x | x
N=C(N)c1ccc(OCCCCCOc2ccc(C(=N)N)cc2)cc1 | 12 | 1 | 150* | 69 | 97 | -14 | 66*
CC(NC(=O)CNC(=O)C1O[C@@H]2OC(C)(C)O[C@@H]2[C@H]2OC(C)(C)O[C@@H]12)C(=O)O (stereo partly drawn) | -6 | 6 | 99 | 100 | x | x | x
Nc1cccc(-c2nc3cc(S(=O)(=O)c4ccc5oc(-c6cccc(N)c6)nc5c4)ccc3o2)c1 | -27 | x | 71 | 69*[inhibitor] | 86 | -18 | 92
CCOc1cc(C(=S)N2CCN(C)CC2)ccc1OCC(=O)N1CCCC1 | 8 | 4 | 106 | 102 | x | x | x
CCOc1ccc(-n2cc(C(=O)Nc3cccc(Cl)c3)c3cc(OC)c(OC)cc3c2=O)cc1 | -18 | -2 | 3.0*[inhibitor] | 2.0*[inhibitor] | 97 | -4 | 101
COc1ccc(-c2csc(NC(C)c3nc4cc(Cl)c(Cl)cc4n3CCCO)n2)cc1 (stereo not drawn) | 0 | x | 103 | 103 | x | x | x
CC(C)N1CCN(Cc2coc3ccccc3c2=O)CC1CCO (stereo not drawn) | 0 | -22 | 120 | 131* | 76 | -22 | 64*
